MrgX1 antag = antagonists of human MrgX1 receptor, primary screen, HEK293 cells, Fluo-4 calcium flux; Mas-related G-protein coupled receptor member X1 (Homo sapiens), Q96LB2; BAM8-22 antagonism; active compounds read low; B-score at 10 µM; actives 1.3% (n = 310,000); AID 588676, 2011;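 active = calcium-response B-score plate-corrected more than 3 library SD below zero, starting fluorescence within 5 deviations, no agonist response on first addition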;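 note: peak minus trough fluorescence over baseline after final BAM8-22 challenge near maximal dose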
Target sequence (Q96LB2 whole entry, looked up): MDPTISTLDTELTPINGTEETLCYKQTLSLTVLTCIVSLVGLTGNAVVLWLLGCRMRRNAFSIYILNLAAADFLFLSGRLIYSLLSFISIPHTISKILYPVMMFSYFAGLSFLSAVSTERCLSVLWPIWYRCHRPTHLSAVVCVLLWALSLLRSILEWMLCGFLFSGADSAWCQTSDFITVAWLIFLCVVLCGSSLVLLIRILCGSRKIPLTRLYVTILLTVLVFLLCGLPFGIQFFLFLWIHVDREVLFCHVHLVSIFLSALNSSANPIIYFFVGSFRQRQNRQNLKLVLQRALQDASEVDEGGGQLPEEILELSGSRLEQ
MrgX1 PAM = positive allosteric modulators of MrgX1, primary screen, HEK293 cells, Fluo-4 calcium flux; B-score at 10 µM; Mas-related G-protein coupled receptor member X1 (Homo sapiens), Q96LB2; actives 0.63% (n = 310,000); FDSS; active compounds read high;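 active = plate-corrected calcium response at least 3 library SD above typical, normal starting fluorescence, not activating the receptor alone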;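 note: compound read alongside a low EC10 to EC30 dose of BAM8-22 agonist; peak minus trough fluorescence over baseline measured at the second addition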
MrgX1 agonist = agonists of human MrgX1 receptor, primary screen, HEK293 cells, Fluo-4 calcium flux. Fluo-4 calcium fluorescence, agonist mode; active compounds read high. B-score at 10 µM. actives 0.44% (n = 310,000). Mas-related G-protein coupled receptor member X1 (Homo sapiens), Q96LB2. AID 588627, 2011;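 active = calcium response B-score plate-corrected fluorescence ratio at least 3 library SD, with starting fluorescence B-score inside 5 SD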
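times = overnight plating, then 30 min 37 °C plus 30 min room-temperature dye loading | assay system = stable human MrgX1 HEK293 cell line | input = fifteen thousand cells per well | signal = kinetic calcium dye fluorescence, Fluo-4 NW | dosing = compound delivered in addition one of three | read-out = B-scored fluorescence response ratio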
RGS4 block = RGS4 inhibitors, primary screen, cell-based, HEK293 M3R inducible RGS4, calcium flux; Fluo-4 calcium flux; active compounds read high; triggered by carbachol at its EC20; Regulator of G-protein signaling 4 (Homo sapiens), P49798; B-score at 10 µM; actives 0.45% (n = 310,000);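 active = B-score, a plate-corrected calcium signal, over three deviations above library mean, with baseline fluorescence within five deviations of library mean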;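 note: RGS4 expression induced by doxycycline in cells with stable M3 receptor; B-score is computed from the integrated fluorescence ratio over baseline after carbachol; higher B-score means a larger calcium signal and so more RGS4 inhibition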
RGS4 act = RGS4 potentiators or activators, primary screen, cell-based, HEK293 M3R inducible RGS4, calcium flux; actives 0.92% (n = 310,000); carbachol calcium flux Fluo4; active compounds read low; B-score at 10 µM;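 active = B-score of the integrated calcium signal more than 4 SD below the library mean, with starting fluorescence not abnormally high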;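 note: negative B-score means reduced calcium response which marks RGS4 activation or potentiation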
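Test system: HEK293 cells with stable M3R and inducible RGS4; also added: carbachol at ECmax as muscarinic agonist stimulus; schedule: dye loading 30 min 37 °C, buffer rest 30 min RT; technique: kinetic calcium fluorescence imaging with Fluo4-AM dye, 2 µM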
An asterisk follows results filed as active; i = inactive. The list is not random: actives were taken first. Their share in the collection is about 3.5%.

SMILES	MrgX1 antag	MrgX1 PAM	MrgX1 agonist	RGS4 block	RGS4 act
CCN(CC(=O)Nc1c(F)cccc1F)C(=O)C1CCCN(C(=O)c2ccc(Cl)cc2)C1 (configuration not stated)	i	i	i	i	i
Cc1nc2ccccn2c1C(=O)CSc1cccc(Cl)c1	i	i	i	i	i
O=C1/C(=C\c2c(NCCOCCO)nc3ccccn3c2=O)SC(=S)N1Cc1ccco1	-15*	i	i	i	i
O=c1[nH]c2ccccc2nc1-c1ccccc1	i	i	i	i	i
O=C(Nc1cccc(NC(=O)c2ccc(-c3cccc(Br)c3)o2)c1)c1ccco1	i	i	i	i	-8.9*
CCCc1cc(=O)oc2cc(OC(=O)CN3C(=O)NC4(CCCC4)C3=O)ccc12	-8.6*	i	i	i	i
Cc1ccc(-c2csc(N3CCC(NS(=O)(=O)c4ccc5c(c4)OCCO5)CC3)n2)cc1	i	i	i	i	i
Cc1ccc(NS(=O)(=O)c2cccc(C(=O)NNC(=O)c3cccn3C)c2)c(C)c1	-6.7*	i	i	i	i
O=[N+]([O-])c1ccccc1S(=O)(=O)Oc1ccc(/C=N/n2cnnc2)cc1	i	i	i	i	i
CCOc1ccccc1OCCCC(=O)N(CC)CC(=O)Nc1ccc(NC(C)=O)cc1	i	i	i	i	i
CCCn1c(C(C)NS(=O)(=O)c2ccccc2)n[nH]c1=S (configuration not stated)	i	i	i	i	i
N#CC1(c2ccccc2)CCN(S(=O)(=O)c2ccc(OC(F)(F)F)cc2)CC1	i	i	i	i	i
CC(C)NC(=S)N1CCN(Cc2ccc3c(c2)OCO3)CC1	i	i	i	i	i
COc1ccc(S(=O)(=O)CC(=O)Nc2nnc(C(F)(F)F)s2)cc1	i	i	i	i	i
O=[N+]([O-])c1ccc2nc(NS(=O)(=O)c3ccc(F)cc3)sc2c1	i	i	i	i	i
O=C(NC1CCCC1)c1cc(-c2ccc(Cl)cc2)on1	i	i	i	i	i
Cc1ccc(-c2csc(NC(=O)COC(=O)c3cccc(S(=O)(=O)N4CCOCC4)c3)n2)cc1	-4.8*	i	i	i	i
Cc1cc(C)n2nc3nc(N4CCCCC4)nc(-c4ccco4)c3c2n1	-4.7*	i	i	i	i
CCOc1ccc(C(=O)n2cc(C(=O)OC)c3ccccc32)cc1OCC	i	i	i	i	i
N#Cc1ccccc1NC(=O)COC(=O)CCc1ccccc1	i	i	i	i	i
O=C1C2CC=CCC2C(=O)N1c1ccc(NCCc2ccc(O)cc2)c([N+](=O)[O-])c1 (configuration not stated)	-5.2*	i	i	i	i
CC1CCC2C(=O)N(c3ccc(C(=O)NCc4ccccc4)cc3)C(=O)C2C1 (configuration not stated)	i	i	i	i	i
COc1ccc(/C=C/C(=O)NC(=S)NNC(=O)c2c(-c3ccccc3)noc2C)cc1	i	i	29*	i	i
CN1/C(=C\C=C2/SC(=S)NC2=O)C(C)(C)c2ccccc21	i	i	28*	i	i
CC1(C)CC(c2nc(-c3ccc(Cl)cc3)cs2)CCS1 (configuration not stated)	i	8.7*	i	i	i
Cc1noc(NS(=O)(=O)c2ccc(NC(=O)c3cc(-c4ccccc4Cl)nc4ccccc34)cc2)c1C	i	i	39*	i	i
CCCCC[C@H]1CN(Cc2ccccc2)C(=O)[C@@H]1CC(=O)NCc1ccc(OC)cc1	i	i	i	i	i
COc1cc(/C=C(\C#N)C(=O)NC2CCCCC2C)ccc1OS(=O)(=O)c1ccc(C)cc1 (configuration not stated)	i	i	i	i	i
CCCOc1ccc(/C=C/c2[nH]c(=O)[nH]c(=O)c2[N+](=O)[O-])cc1OCC	i	i	i	i	i

Compound activity from PubChem.
